Screens as filed in PubChem BioAssay.
APJ antagonist – blocks the human apelin receptor APJ; P35414; CHO-K1 APJ beta-arrestin complementation, luminescence; inhibition, % at 20 µM; 330,000 tested, 0.32% active;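 active = inhibition above about 40% at 20 µM, limit read from the data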;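 also: cells challenged with 10 nM apelin-13 agonist together with compound; plate controls were apelin-13 plus DMSO wells for no effect and DMSO wells lacking apelin-13 for full effect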
iPSC survival up – hiPSC single-cell survival enhancement. ATPlite luminescence; 100% = ROCK inhibitor wells, 0% = DMSO. survival enhancement, % at 20 µM. 360,000 tested, 0.044% active; in the data active = survival enhancement above about 18%;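 also: cells exposed to compounds for 16 hours before the ATP read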
DAGLB inhibitor – blocks human DAGLB lipase activity; Q8NCG7; HEK293T DAGLB membrane lysate, EnzChek fluorogenic substrate; inhibition, % at 5.17 µM; 340,000 tested, 0.059% active; AID 504411; in the data active = inhibition above about 34%;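 also: 0% = enzyme with vehicle and 100% = wells lacking enzyme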
CCR6 antagonist – antagonists of human CCR6 receptor; P51684; CHO-K1 CCR6 PathHunter beta-arrestin, luminescence, CCL20-stimulated; AID 493098; 340,000 tested, 0.49% active; inhibition, % at 20 µM;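 active = compounds whose inhibition of the agonist-driven luminescence signal at 20 µM reaches about 50%, limit read from the data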;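 also: cells stimulated with CCL20 at 14 nM final; plate controls were DMSO with CCL20 for no effect and DMSO without agonist for full effect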
Target sequence (P51684 whole entry, looked up): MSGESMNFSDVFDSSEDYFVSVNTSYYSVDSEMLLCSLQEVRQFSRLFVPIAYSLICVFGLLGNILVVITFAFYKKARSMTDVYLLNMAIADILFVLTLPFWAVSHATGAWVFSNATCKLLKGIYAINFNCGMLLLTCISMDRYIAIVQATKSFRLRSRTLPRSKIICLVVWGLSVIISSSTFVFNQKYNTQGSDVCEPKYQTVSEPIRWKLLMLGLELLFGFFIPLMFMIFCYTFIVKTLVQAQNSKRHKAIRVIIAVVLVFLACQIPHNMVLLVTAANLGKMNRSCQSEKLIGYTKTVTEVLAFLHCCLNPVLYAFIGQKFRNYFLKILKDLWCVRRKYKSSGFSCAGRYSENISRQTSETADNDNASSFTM
APJ ag – agonists of human APJ apelin receptor; CHO-K1 APJ PathHunter beta-arrestin, luminescence; 0% DMSO wells, 100% apelin; P35414; AID 2520; 330,000 tested, 0.11% active; activation, % at 20 µM;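 active = activation more than six SD over the plate average, tested at 20 µM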;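 also: 0% = DMSO alone and 100% = apelin-13 at 10 nM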
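Test system – PathHunter CHO-K1 APJ (AGTRL-1) beta-arrestin reporter cells · Input – 1000 cells/well · Compound – single test compound dose, 20 µM final, 1% DMSO · Times – compound stimulation 90 min at 25 °C, detection 60 min · Technique – beta-gal luminescence · Read-out basis – APJ–arrestin association signal · Control set – negative DMSO alone, positive Apelin-13 at 10 nM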
CXCR6 inh – CXCR6 (human) receptor inhibition; O00574; CHO-K1 PathHunter CXCR6 beta-arrestin, luminescence; inhibition, % at 20 µM; 360,000 tested, 0.36% active; in the data active = inhibition above about 34%, passing the limit was not always enough;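 also: antagonist mode with CXCL16 agonist at 10 nM final; 0% = 10 nM CXCL16 with DMSO and 100% = unstimulated wells without agonist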
APJ antag conf – APJ receptor antagonism confirmation; inhibition, % at 20 µM; 950 tested, 66% active; shares compounds with APJ antagonist; AID 2766; APJ beta-arrestin recruitment, luminescence, antagonist mode; in the data active = inhibition above about 50%
* marks the source's active call; other numbers are inactive results. Sampled rows, rich in hits. Any-hit rate of the full collection: about 0.86%.

Screening COc1ccc(Cn2c(=O)c3[nH]cnc3n(-c3ccccc3C)c2=O)cc1 returned APJ antagonist 3, iPSC survival up 0, DAGLB inhibitor -1, CCR6 antagonist 5, APJ ag -3 and CXCR6 inh 0.
O=S(=O)(NNc1ncc(C(F)(F)F)cc1Cl)c1ccccc1 was read as APJ antagonist 12, iPSC survival up 0, DAGLB inhibitor -2, CCR6 antagonist 7, APJ ag -2 and CXCR6 inh -16.
`Cc1ccc2ccc3ccc(C)nc3c2n1` gave APJ antagonist 9, iPSC survival up -2, DAGLB inhibitor -4, CCR6 antagonist -8, APJ ag 1 and CXCR6 inh -4.
Screening CC(=O)Nc1cccc(OCC(O)Cn2cnc3ccccc32)c1 (stereo not drawn) returned APJ antagonist -7, iPSC survival up -4, DAGLB inhibitor 1, CCR6 antagonist -12, APJ ag -2 and CXCR6 inh 2.
For COc1ccc(CCn2c(=N)c(C(=O)NC3CCCC3)cc3c(=O)n4cccc(C)c4nc32)cc1 the results were APJ antagonist 46*, iPSC survival up 0, DAGLB inhibitor -2, CCR6 antagonist 0, APJ ag 1, CXCR6 inh 1 and APJ antag conf -2.
COc1cc(NC(=O)COC(=O)CC(NC(C)=O)c2ccccc2)cc(OC)c1 (stereo not drawn) was read as APJ antagonist 10, iPSC survival up 0, DAGLB inhibitor 1, CCR6 antagonist 15, APJ ag 2 and CXCR6 inh 7.
CC(=O)Nc1ccc(NC(=O)CCC(=O)OCC(=O)c2cccc([N+](=O)[O-])c2)cc1 was read as APJ antagonist 47*, iPSC survival up -2, DAGLB inhibitor -1, CCR6 antagonist 38, APJ ag -10, CXCR6 inh 27 and APJ antag conf 86*.
For CC1=NN(C(=O)c2ccccc2Cl)C(O)(c2ccccc2)C1 (stereo not drawn) the results were APJ antagonist -4, iPSC survival up -1, DAGLB inhibitor 2, CCR6 antagonist 7, APJ ag -5 and CXCR6 inh 0.
`O=[N+]([O-])c1cc2ccccc2c(O)c1O` gave iPSC survival up 1, DAGLB inhibitor 14 and CXCR6 inh -9.
`O=C(COC(=O)CN1C(=O)C2CC=CCC2C1=O)Nc1cccc([N+](=O)[O-])c1` (stereo not drawn) gave iPSC survival up -1, DAGLB inhibitor 2 and CXCR6 inh -1.
Cc1ccc(N(CCC#N)C(=O)COC(=O)C2=COCCO2)cc1 was read as APJ antagonist 3, iPSC survival up 0, DAGLB inhibitor 3, CCR6 antagonist 20, APJ ag -3 and CXCR6 inh 3.
Cc1cc(C)n(-c2nc(SCCN(C)C)c3c4c(sc3n2)CCCC4)n1 was read as APJ antagonist 49*, iPSC survival up -1, DAGLB inhibitor 2, CCR6 antagonist 19, APJ ag -11, CXCR6 inh 2 and APJ antag conf 38.
`CCOc1cc([N+](=O)[O-])cc(/C=N/NC(=O)c2c(-c3ccccc3)noc2C)c1O` gave APJ antagonist 41*, iPSC survival up 0, DAGLB inhibitor 7, CCR6 antagonist 27, APJ ag -11, CXCR6 inh 14 and APJ antag conf 25.
`Cn1cc(S(=O)(=O)NCc2ccc3c(c2)OCO3)c(C(F)(F)F)n1` gave APJ antagonist 11, iPSC survival up 0, DAGLB inhibitor -5, CCR6 antagonist 7, APJ ag -3 and CXCR6 inh 3.
For CCSc1nnc(NC(=O)c2ccccn2)s1 the results were APJ antagonist 44*, iPSC survival up -3, DAGLB inhibitor 1, CCR6 antagonist 37, APJ ag -6, CXCR6 inh 24 and APJ antag conf 60*.
Screening CC(NC(=O)COc1ccccc1)C(=O)OCC(=O)c1cc2ccccc2o1 (stereo not drawn) returned APJ antagonist 55*, iPSC survival up 1, DAGLB inhibitor -1, CCR6 antagonist 89*, APJ ag -20, CXCR6 inh 44* and APJ antag conf 116*.
`CCOc1cc(/C=C2/C(=O)ON=C2C)cc(Br)c1O` gave APJ antagonist 41*, iPSC survival up 1, DAGLB inhibitor -2, CCR6 antagonist 57*, APJ ag -6, CXCR6 inh 16 and APJ antag conf 56*.
Cn1c(NC(=S)Nc2ccccc2)nc2ccccc21 was read as APJ antagonist 41*, iPSC survival up -2, DAGLB inhibitor 1, CCR6 antagonist -19, APJ ag -4, CXCR6 inh -10 and APJ antag conf 14.
Screening CC(=O)Nc1cccc(-c2nnc(-c3ccc(C)cc3)o2)c1 returned APJ antagonist 8, iPSC survival up 0, DAGLB inhibitor -2, CCR6 antagonist 4, APJ ag 1 and CXCR6 inh -7.
Screening O=C(COc1ccccc1)NNc1nc2c(F)cc(F)cc2s1 returned APJ antagonist -15, iPSC survival up -2, DAGLB inhibitor -1, CCR6 antagonist 4, APJ ag -1 and CXCR6 inh -7.
`O=C(Cc1c(F)cccc1Cl)OCC(=O)N1CCN(c2ccccc2)CC1` gave APJ antagonist -3, iPSC survival up 0, DAGLB inhibitor -2, CCR6 antagonist 13, APJ ag -1 and CXCR6 inh 2.
For O=C(O)C(c1ccccc1)N1C(=O)/C(=C\c2ccc(O)c(O)c2)SC1=S (stereo not drawn) the results were APJ antagonist 45*, iPSC survival up 0, DAGLB inhibitor 33, CCR6 antagonist 53*, APJ ag -7, CXCR6 inh 42* and APJ antag conf 87*.
`Cc1cccc(NC(=O)COC(=O)c2ccccn2)c1` gave APJ antagonist -2, iPSC survival up 0, DAGLB inhibitor 1, CCR6 antagonist 6, APJ ag 1 and CXCR6 inh -1.
CCc1ccc(C(=O)NNc2ccc(C)c(Cl)c2)cc1 was read as APJ antagonist 53*, iPSC survival up 0, CCR6 antagonist 38, APJ ag -9, CXCR6 inh 10 and APJ antag conf 80*.
For CCOC(=O)Cc1nn[nH]n1 the results were APJ antagonist 0, iPSC survival up -1, DAGLB inhibitor 0, CCR6 antagonist 2, APJ ag -2 and CXCR6 inh 3.
CN1CCCCCC1=Nc1ccc([N+](=O)[O-])cc1 was read as APJ antagonist -2, iPSC survival up 0, DAGLB inhibitor 0, CCR6 antagonist 5, APJ ag 0 and CXCR6 inh 0.
